Screening data: PubChem BioAssay, The Scripps Research Institute Molecular Screening Center
Only some compounds are listed: those with a hit (about 1.9% of all), similar ones and a draw of the others.
CHRM4 agonist: CHRM4 agonism in calcium assay | P08173 | CHO-K1 hM4/Gqi5, Fluo-8 calcium fluorescence; vehicle 0%, full acetylcholine response 100% | activation, % at 3 µM | 0.14% of 360,000 active;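 active = activation above the run mean over all test wells plus 3 SD, cut at about 32% in these data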;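 also: peak over basal fluorescence ratio per well then scaled between controls; 0% = DMSO wells and 100% = acetylcholine at EC100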
CHRM4 antagonist: antagonists of human muscarinic M4 receptor (CHRM4). inhibition, % at 3 µM. P08173. 0.73% of 360,000 active. CHO-hM4 cells, ACh EC80, Fluo-8 calcium fluorescence;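 active = inhibition above its plate's cutoff, the mean inhibition of sample wells plus 3 SD, cut at about 27% in these data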;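 also: 0% = acetylcholine EC80 with DMSO and 100% = DMSO without agonist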
M5 PAM: potentiates acetylcholine response at human M5 receptor; P08912; CHO-K1 hM5, Fluo-8 calcium, ACh EC20 PAM; 0% = ACh EC20, 100% = ACh EC100; AID 624038; activation, % at 3 µM; 0.3% of 360,000 active;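 active = activation above the run cutoff, the mean activation of all test compounds plus 3 SD, cut at about 18% in these data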
Target sequence (P08912 whole entry, looked up): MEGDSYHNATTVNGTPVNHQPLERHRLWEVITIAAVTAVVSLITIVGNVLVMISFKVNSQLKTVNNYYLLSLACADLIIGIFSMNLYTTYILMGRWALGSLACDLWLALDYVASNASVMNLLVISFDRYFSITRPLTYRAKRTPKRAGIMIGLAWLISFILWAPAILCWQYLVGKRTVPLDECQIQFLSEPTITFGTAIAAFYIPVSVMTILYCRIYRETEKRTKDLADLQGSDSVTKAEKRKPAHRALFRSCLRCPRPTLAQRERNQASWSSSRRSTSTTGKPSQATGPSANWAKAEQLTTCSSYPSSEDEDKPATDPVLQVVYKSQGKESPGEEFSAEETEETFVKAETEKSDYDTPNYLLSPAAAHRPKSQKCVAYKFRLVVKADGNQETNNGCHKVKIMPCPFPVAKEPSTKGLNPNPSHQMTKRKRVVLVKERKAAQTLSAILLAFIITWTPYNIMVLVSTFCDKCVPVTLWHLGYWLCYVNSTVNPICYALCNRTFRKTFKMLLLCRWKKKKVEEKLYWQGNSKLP
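Probe or stimulus: acetylcholine, EC20 level; Assay system: human M5 receptor in CHO-K1 cells; Schedule: compound preincubation 140 s before EC20 acetylcholine addition; Technique: intracellular calcium via Fluo-8 fluorescence; Dosing: single-point, 3 µM nominal; Read-out basis: percent activation from peak-over-basal fluorescence ratio, scaled EC20-to-EC100 acetylcholine; Repeats: one well per compound, no replicates.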
CHRM5 antagonist: blocks acetylcholine activation of human M5 receptor; P08912; CHO-hM5 cells, Fluo-8 calcium fluorescence, ACh EC80; inhibition, % at 3 µM; 0.59% of 360,000 active; AID 624040;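 active = inhibition above a per-plate cutoff, the mean of that plate's test compounds plus 3 SD, cut at about 27% in these data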;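 also: 0% = acetylcholine EC80 with DMSO and 100% = DMSO without agonist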
M4 PAM: CHRM4 positive allosteric modulation | P08173 | CHO-K1 hM4/Gqi5, Fluo-8 calcium fluorescence, ACh EC20; 0% = ACh EC20, 100% = maximal ACh | activation, % at 3 µM | 0.4% of 360,000 active | AID 624126;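 active = activation above its plate's cutoff, the mean activation of sample wells plus 3 SD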
CHRM5 agonist: agonists of human muscarinic M5 receptor (CHRM5) | AID 624037 | CHO-K1 hM5 cells, Fluo-8 calcium fluorescence; 0% DMSO wells, 100% maximal acetylcholine response | 0.19% of 360,000 active | P08912 | activation, % at 3 µM;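 active = activation above the run's mean over test compounds plus 3 SD, cut at about 23% in these data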;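 also: signal is peak over basal fluorescence ratio across the kinetic read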
* = called active by the depositor.

SMILES | CHRM4 agonist | CHRM4 antagonist | M5 PAM | CHRM5 antagonist | M4 PAM | CHRM5 agonist
O=C(NCc1ccco1)c1nnc(Cc2ccc(Cl)cc2)o1 | -2 | 39* | 1 | 1 | -6 | -2
N#Cc1cnn(-c2ccc(F)cc2)c1N | 0 | 2 | 19* | -16 | 3 | 6
Cc1ccc(S(=O)(=O)N2CCN(C(=O)CCC(=O)Nc3ccc(Br)c(C)c3)CC2)cc1 | 8 | 15 | -12 | 10 | -6 | 0
COc1cccc(Nc2nnc(SCC(=O)Nc3sccc3C(N)=O)s2)c1 | 19 | 29* | -24 | 9 | -45 | 3
Cc1ccc2cc(C#N)c(SCC(=O)NCC3CCCO3)nc2c1 (stereo unspecified) | 1 | -3 | 6 | -6 | 26* | -1
CC(C)(C)c1ccc(S(=O)(=O)NC(=O)C2(C)CCN2C(=O)Cc2ccc(-c3ccccc3)cc2)cc1 (stereo unspecified) | 0 | 2 | 0 | -1 | 6 | 1
C[C@@H]1CN([C@@H](C)CO)S(=O)(=O)c2ccc(/C=C/c3ccccc3)cc2O[C@@H]1CN(C)Cc1ccc(C(=O)O)cc1 | -2 | -17 | 8 | -7 | 10 | 3
COc1cc(C(=O)OCC(=O)Nc2ccc(N3CCOCC3)cc2)ccc1OCC(C)C | 1 | -18 | -5 | 10 | 5 | 3
OCC1=C[C@@H](O)[C@@H]2C=CO[C@@H](O[C@@H]3O[C@H](CO)[C@@H](O)[C@H](O)[C@H]3O)[C@H]12 | 1 | 4 | -2 | 6 | 4 | 0
CCC1(c2ccc(F)cc2)NC(=O)N(CC(=O)Nc2ccc(C(N)=O)cc2)C1=O (stereo unspecified) | 1 | 7 | 5 | 9 | 2 | -1
COCCNC(=O)C1(C)CCCN(C(=O)c2ccco2)C1 (stereo unspecified) | 0 | -12 | 5 | 6 | 1 | 0
CN1CCCC(CC2c3ccccc3Sc3ccccc32)C1 (stereo unspecified) | 11 | 99* | -19 | 99* | -18 | 2
CC1CCCCC12NC(=O)N(CC(=O)Nc1ccccc1F)C2=O (stereo unspecified) | 1 | 1 | 0 | 6 | 22* | 2
OC[C@@H]1CN(Cc2ccccc2)C[C@H](n2cnc3c(NCc4ccco4)ncnc32)O1 | 3 | -3 | 0 | -1 | -1 | 2
CCN(CC)CC#CCC(O)(c1ccccc1)C1CCCCC1 (stereo unspecified) | 2 | 76* | -18 | 72* | -25 | -10
CCOC(=O)c1ccc(N(C(=O)c2cnccn2)C(C(=O)NC2CCCCC2)c2cn(C)nc2C)cc1 (stereo unspecified) | 0 | 12 | 3 | -1 | -3 | -1
COCCNC(=O)/C(C#N)=C/c1c(N2CCCCCC2)nc2ccccn2c1=O | 0 | 99* | -5 | 1 | -16 | -4
O=C(NCCc1ccccn1)c1cncc(Br)c1 | 2 | -15 | 0 | 9 | 10 | -3
Cc1cc(=O)[nH]c(SCC(=O)N2CCN(C(c3ccccc3)c3ccccc3)CC2)n1 | 0 | 20 | -24 | 32* | -17 | -8
O=C(CSc1nc2ccccc2c(=O)n1-c1ccccc1Cl)NC1CCS(=O)(=O)C1 (stereo unspecified) | 4 | 6 | -3 | 9 | -1 | 4
Cc1cccc(NC(=O)c2oc3ccc(S(=O)(=O)N4CCOCC4)cc3c2C)c1C | 18 | 29* | -19 | 11 | -20 | 1
CC1CCN(CC[C@H]2CCCN2S(=O)(=O)c2cccc(O)c2)CC1 | 1 | 51* | -9 | 1 | -16 | -1
CCCc1nc2c(=O)[nH]c3ccccc3c2o1 | 1 | -9 | 19* | 1 | 10 | 0
O=C(NCCC1=CCCCC1)C(=O)NCCc1ccc(Cl)cc1 | 2 | -8 | -1 | 12 | 10 | -2
CCOc1cc(/C=C2\SC(=O)N(CC(=O)Nc3ccccc3F)C2=O)cc([N+](=O)[O-])c1O | -1 | -2 | 23* | -1 | 11 | 0
SMILES | CHRM4 agonist | CHRM4 antagonist | M5 PAM | CHRM5 antagonist | M4 PAM | CHRM5 agonist
Cc1cc(/C=C2/SC(=S)N(c3cccc(C(F)(F)F)c3)C2=O)c(C)n1-c1cccnc1 | 16 | 39* | -15 | 21 | -14 | 3
CCc1ccccc1Nc1nn2c(=O)c3ccc(C(=O)NCc4ccccn4)cc3nc2s1 | 9 | -8 | -1 | 3 | -4 | -4
CCOc1ccc(-c2nnc(SCC(=O)O)n2Cc2ccccc2)cc1 | -1 | -3 | 0 | 5 | -2 | -1
Nc1ccc2nc3c(=O)n(CCc4ccccc4)c(=O)[nH]c3nc2c1 | 45* | 18 | -31 | 33* | -18 | 165*
COc1cc(/C=C2/SC(=S)N(Cc3ccccc3)C2=O)ccc1OCC(=O)O | 1 | -7 | 5 | -12 | 1 | 9
COC(=O)c1ccc2c(=O)n(Cc3ccc(C(=O)NC4CCCC4)cc3)c(=S)[nH]c2c1 | 2 | 1 | 3 | -2 | 21* | 2
NC(=O)CC(NC(=O)Cc1cccc2ccccc12)c1ccc(NC2CC3CCC2C3)c([N+](=O)[O-])c1 (stereo unspecified) | -1 | 0 | 19* | -7 | 10 | 5
CCOC(=O)c1cc2c(nc1N)CC(C)(CC)OC2 (stereo unspecified) | 1 | 0 | -4 | 2 | 17* | 2
COc1ccc(S(=O)(=O)N2CCC(C(=O)NCC(=O)Nc3c(C)cccc3C)CC2)cc1OC | 0 | -10 | 4 | -8 | 25* | 0
FC(F)(F)c1cc(NC2CCCCC2)ccn1 | 6 | -8 | -5 | 2 | -6 | 3
COC(=O)C(C)N1CCC(=O)c2ccccc2S1(=O)=O (stereo unspecified) | 1 | 0 | 11 | -1 | 5 | 0
O=C1NC(=Nc2ccccc2Cl)S/C1=C\c1cc([N+](=O)[O-])ccc1O | 9 | -6 | -3 | 12 | -12 | 32*
CCc1nc2ccc(C(=O)N3CCCCC3)cn2c1N(C)CCCc1ccccc1 | 5 | 33* | -16 | 2 | -11 | -3
CCOc1ccc(CCNC(=O)CCNC(=O)c2ccco2)cc1OCC | 1 | -8 | 4 | 7 | 19* | -4
CCOC(=O)c1cc(C#N)c(N2CCN(c3ccc(OC)cc3)CC2)[nH]c1=O | 3 | -5 | 26* | 6 | 16 | 11
OC(c1ccccc1)(C1CCCCC1)C(CN1CCOCC1)c1ccccc1 (stereo unspecified) | 2 | -14 | 3 | -6 | 5 | -6
Cc1ccc(C(=O)C2=C(O)C(=O)N(c3ncccn3)C2c2ccccc2F)o1 (stereo unspecified) | 2 | 2 | 0 | -2 | 3 | -1
CC(=O)NCC1(c2ccccc2)CCN(CCCC(=O)c2ccc(F)cc2)CC1 | 0 | -1 | 2 | 2 | 1 | -3
COC(=O)c1sccc1S(=O)(=O)Nc1ccc(C(O)(C(F)(F)F)C(F)(F)F)cc1 | 133* | 63* | -20 | 27 | -17 | 69*
C[C@H](CO)N1C[C@H](C)[C@@H](CN(C)S(=O)(=O)c2cccs2)Oc2ccc(NS(=O)(=O)c3cn(C)cn3)cc2C1=O | 1 | 9 | 0 | 13 | -1 | -2
CCc1ccc(N/C(SCc2cccc(F)c2)=C(/C#N)C(=O)NCc2ccco2)cc1 | 1 | 5 | -1 | 7 | -6 | 0
